Bioassay records as filed in PubChem.
PAD4 inh: PAD4 (human) enzyme inhibition; Q9UM07; recombinant PAD4, RCA probe fluorescence polarization; inhibition, % at 6.36 µM; 330,000 compounds, 0.41% hits;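 active means percent inhibition above a cutoff equal to the mean of all tested compounds plus 3 SD, cut at about 15% in these data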;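 further: 0% = PAD4 with RCA probe and DMSO and 100% = probe without PAD4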
TCR CD3 inh: blocks the human TCR-CD3 interaction | 360,000 compounds, 0.37% hits | AID 651800 | TAMRA-labeled TCR probe fluorescence, biochemical | inhibition, % at 9.4 µM;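 further: recombinant mutant TCR 2C K166C tagged with TAMRA read by polarization; 0% = receptor in buffer alone and 100% = receptor with positive control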
SIAE primary: inhibitors of human sialic acid acetylesterase SIAE; Q9HAT2; SIAE FP-Rh probe binding, fluorescence polarization; inhibition, % at 9.66 µM; 370,000 compounds, 0.69% hits;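 active means inhibition above a cutoff: mean of compounds within the control limits plus 3 SD of those, cut at about 17% in these data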;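 further: 0% = plate median of compound wells and 100% = probe without SIAE protein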
HTRA1 inhibitor: blocks human HTRA1 serine peptidase; Q92743; recombinant HTRA1, FP-rhodamine activity-based probe, fluorescence polarization; inhibition, % at 5.96 µM; 340,000 compounds, 0.5% hits; AID 504803; in the data active means inhibition above about 36%;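 further: 0% = enzyme with DMSO and 100% = wells lacking enzyme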
ABHD4 inh: inhibits mouse alpha/beta hydrolase domain 4. inhibition, % at 8.92 µM. purified mABHD4, FP-Rh probe fluorescence polarization. 370,000 compounds, 0.54% hits. Q8VD66;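 active means inhibition exceeding the mean over every tested compound plus 3 SD, cut at about 30% in these data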;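 further: 0% = plate median of compound wells and 100% = S159A mutant with DMSO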
Target sequence (Q8VD66 whole entry, looked up, the tested form may be a part): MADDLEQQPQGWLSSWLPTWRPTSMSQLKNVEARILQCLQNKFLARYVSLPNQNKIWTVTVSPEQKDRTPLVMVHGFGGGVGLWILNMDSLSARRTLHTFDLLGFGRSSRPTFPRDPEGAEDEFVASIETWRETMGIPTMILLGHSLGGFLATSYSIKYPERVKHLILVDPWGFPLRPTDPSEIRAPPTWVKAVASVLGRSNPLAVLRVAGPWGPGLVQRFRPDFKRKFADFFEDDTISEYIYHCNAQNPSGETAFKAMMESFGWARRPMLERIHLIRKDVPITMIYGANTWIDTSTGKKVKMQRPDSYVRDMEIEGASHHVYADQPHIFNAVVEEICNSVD
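Assay system: wild-type mouse ABHD4 protein; compound: single nominal dose of 8.92 µM, 0.89% DMSO final; schedule: 45 min + 60 min at 25 °C; measured by: FP readout, ex 525 nm / em 598 nm; evaluation: % inhibition of FP-Rh probe binding versus controls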
PRMT1 FP inh: PRMT1 (human) inhibition, primary screen; Q99873; recombinant PRMT1, activity-based probe fluorescence polarization; inhibition, % at 2.79 µM; 370,000 compounds, 1.3% hits;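 active means inhibition above about 21% made by adding two undisclosed values, limit read from the data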
BSA probe FL: BSA probe counter-screen for TCR-CD3 inhibitors; shares compounds with TCR CD3 inh; TAMRA-labeled BSA probe fluorescence counterscreen; inhibition, % at 9.4 µM; 1,200 compounds, 10% hits; AID 652035; in the data active means inhibition above about 23%;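 further: 0% = buffer low control and 100% = reference high control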
TCR-CD3 inh conf: TCR-CD3 interaction inhibition, confirmation; shares compounds with TCR CD3 inh; TAMRA-labeled TCR probe fluorescence binding assay; inhibition, % at 9.4 µM; 1,200 compounds, 48% hits; AID 652036
The depositor's hits bear a star; / = no result given. In the library only some 2.9% were active in any assay of this set; here they are far more common. Unless noted, no stated cut-off is given here; in the data, active means inhibition above about 19%; inactive means the rest.

SMILES	PAD4 inh	TCR CD3 inh	SIAE primary	HTRA1 inhibitor	ABHD4 inh	PRMT1 FP inh	BSA probe FL	TCR-CD3 inh conf
CC(/C=N/N1CCN(c2ccccc2)CC1)=C\c1ccco1	2	-1	2	3	5	5	/	/
CNC(=S)NNC(=O)c1cccn(Cc2cccc(Cl)c2)c1=O	-2	22*	9	-1	13	-1	-9	27*
Nn1c(SCC(=O)Nc2cccc3ccccc23)nnc1-c1cc(-c2ccccc2)n[nH]1	/	/	-2	/	2	4	/	/
COc1cc(/C=C\C(=O)NCc2ccc3c(c2)cc(C)n3C)cc(OC)c1OC	-4	31*	4	-8	4	4	-1	-1
Cc1cc(C(=O)O[C@H]2CCC[C@@]3(C(=O)N(Cc4ccccc4)c4ccccc43)[C@H]2NC(=O)CCc2ccccc2)no1	/	/	-2	/	-9	-4	/	/
CCOC(=O)c1sc(N(Cc2ccccc2)C(=O)COC(=O)c2ccccc2O)nc1C	-2	-2	3	-9	0	0	/	/
O=C(O)C1CC=CCC1C(=O)N1CCN(c2nc(-c3ccccc3Cl)c3cc(Br)ccc3n2)CC1 (stereo not given)	0	52*	6	-27	17	2	0	1
CC(C)c1cc(C(=O)O)c2ccccc2n1	3	34*	4	8	7	5	8	6
NC(=O)[C@@H]1CC2(CC(c3cccc(NC(=O)CC(c4ccccc4)c4ccccc4)c3)=NO2)CN1C(=O)COc1ccc(Cl)cc1 (stereo not given in full)	2	32*	-68	-125	-73	2	14	31*
CC1=NN(c2ccccc2)C(=O)C1C(=S)SC1CC(=O)NC1=O (stereo not given)	/	-4	11	8	4	14	/	/
CNC(=S)NNC(=O)c1cccn(Cc2ccc(Cl)c(Cl)c2)c1=O	-2	22*	10	-10	16	3	1	27*
O=C(CSc1nc2ccc(Cl)cc2[nH]1)NCc1ccco1	-4	9	0	3	3	3	/	/
COCCNC(=S)N/N=C(\C)c1ccccc1O	0	0	3	0	1	3	/	/
Cc1ccc2[nH]c(O)c(N=NC(=O)c3ccc(NS(=O)(=O)c4cccs4)cc3)c2c1	-5	8	-26	6	10	1	/	/
CCOc1ccc(/C=N/NC(=S)NC2CC3CC2C2C=CCC32)cc1 (stereo not given)	-2	-10	-3	/	-4	4	/	/
NC(=O)c1nsc(C(=O)N(CC(=O)NCc2ccccc2)c2ccc(F)cc2)c1N	5	36*	0	-3	1	6	3	5
Cc1ccc(SCc2cc(=O)[nH]c(N3CCOCC3)n2)cc1	0	19*	2	3	0	0	5	2
O=C(NCCc1ccc(Cl)cc1)c1ccc2c(c1)ncn2C1CCCCC1	/	/	-2	/	4	8	/	/
Cc1nnc(NC(=O)c2cc(-c3ccco3)nc3ccccc23)s1	-8	19*	-2	3	11	18	3	20*
CN(C)c1ccc(C(=O)N/N=C/c2cc(Br)cc(Br)c2O)cc1	-2	33*	-3	/	20	0	0	43*
CN(C)/C=C1\SC(=S)N(c2ccc(Br)cc2)C1=O	-107	30*	5	-30	-73	15	90*	76*
O=C(Nc1ccc(Cl)c(Cl)c1)c1cccc(S(=O)(=O)NCc2cccnc2)c1	-4	33*	-90	-117	-58	0	2	10
COc1ccc(C2(C)CC(C)(C)Nc3ccccc32)cc1 (stereo not given)	-1	6	5	4	3	-1	/	/
C=C(C)C#CCNCc1ccccc1	/	/	2	/	4	-2	/	/
COc1ccc(N2CC(C(=O)N/N=C/c3cc([N+](=O)[O-])ccc3O)CC2=O)cc1 (stereo not given)	-2	25*	-3	9	2	2	-1	15
